This passage reports IC50, inhibition and Ratio IC50 results from ChEMBL document CHEMBL1765045, “Fine-tuning the selectivity of aldosterone synthase inhibitors: structure-activity and structure-selectivity insights from studies of heteroaryl substituted 1,2,5,6-tetrahydropyrrolo[3,2,1-ij]quinolin-4-one derivatives” (J Med Chem, 2011).

Data set [1] concerns the target T1, Cytochrome P450 11B2, mitochondrial (Homo sapiens, UniProt P19099).
T1 sequence (P19099 whole entry): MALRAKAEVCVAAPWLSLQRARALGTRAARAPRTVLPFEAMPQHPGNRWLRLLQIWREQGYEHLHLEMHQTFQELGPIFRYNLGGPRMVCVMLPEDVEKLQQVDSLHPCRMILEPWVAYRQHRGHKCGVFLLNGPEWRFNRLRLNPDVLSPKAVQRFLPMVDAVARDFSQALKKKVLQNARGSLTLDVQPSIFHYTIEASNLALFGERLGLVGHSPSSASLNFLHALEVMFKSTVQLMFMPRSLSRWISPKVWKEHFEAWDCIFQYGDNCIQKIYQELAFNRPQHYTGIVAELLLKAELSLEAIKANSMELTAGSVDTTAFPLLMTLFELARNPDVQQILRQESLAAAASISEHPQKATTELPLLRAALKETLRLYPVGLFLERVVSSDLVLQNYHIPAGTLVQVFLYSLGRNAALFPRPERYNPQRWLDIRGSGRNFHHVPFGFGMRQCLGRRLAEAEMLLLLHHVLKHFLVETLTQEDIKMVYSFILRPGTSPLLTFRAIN
Kind of data set: Inhibition of human CYP11B2 expressed in hamster V79 MZh cells assessed as conversion of [4-14C]-11-deoxycorticosterone substrate by HPTLC assay. It is filed as cell-based. The gist of the method: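 Hamster V79 MZh fibroblasts expressing human CYP11B2 incubated with [4-14C]-11-deoxycorticosterone (100 nM) and inhibitor at ≥3 concentrations; reaction stopped with ethyl acetate, steroids extracted after shaking and centrifugation (10000g, 2 min). Substrate conversion read by HPTLC with phosphoimaging.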

Data set [2] deals with T1, Cytochrome P450 11B2, mitochondrial. Briefly: Inhibition of human CYP11B2 expressed in hamster V79 MZh cells assessed as conversion of [4-14C]-11-deoxycorticosterone substrate at 500 nM by HPTLC assay. Type of data set: cell-based. The conditions noted are these: V79MZh. In outline:
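V79 MZh cells expressing human CYP11B2 given [4-14C]-11-deoxycorticosterone, 100 nM, with inhibitor at a single 500 nM concentration. Ethyl acetate extraction, then HPTLC/phosphoimager readout of conversion. Percent inhibition is the mean of at least three experiments.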

Data set [3] concerns the target T2, Cytochrome P450 11B1, mitochondrial (Homo sapiens, UniProt P15538).
T2 sequence (P15538 whole entry): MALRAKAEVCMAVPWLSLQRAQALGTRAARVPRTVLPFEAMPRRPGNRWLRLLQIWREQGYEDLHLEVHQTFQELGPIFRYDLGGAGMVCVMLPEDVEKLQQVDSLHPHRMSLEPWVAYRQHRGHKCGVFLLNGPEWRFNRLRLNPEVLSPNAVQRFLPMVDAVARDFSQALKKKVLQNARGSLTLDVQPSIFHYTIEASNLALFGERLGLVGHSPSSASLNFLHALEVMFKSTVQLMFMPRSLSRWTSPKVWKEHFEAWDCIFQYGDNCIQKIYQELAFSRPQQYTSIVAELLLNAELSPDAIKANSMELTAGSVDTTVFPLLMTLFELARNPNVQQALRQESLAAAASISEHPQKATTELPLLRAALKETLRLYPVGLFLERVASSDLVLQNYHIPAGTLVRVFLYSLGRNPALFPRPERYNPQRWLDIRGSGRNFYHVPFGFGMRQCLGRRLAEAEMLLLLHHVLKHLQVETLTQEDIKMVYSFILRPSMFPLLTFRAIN
Briefly: Inhibition of human CYP11B1 expressed in hamster V79 MZh cells assessed as conversion of [4-14C]-11-deoxycorticosterone substrate by HPTLC assay. Type of data set: cell-based. The gist of the method:
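V79 MZh hamster fibroblasts stably expressing human CYP11B1 or CYP11B2 incubated with [4-14C]-11-deoxycorticosterone, 100 nM, plus inhibitor at ≥3 concentrations. Reaction stopped with ethyl acetate, steroids extracted into the organic phase, and substrate conversion quantified by HPTLC with phosphoimaging. IC50 is the mean of at least three experiments.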

Data set [4] has as its target T3, CYP17 (Homo sapiens, UniProt P05093).
T3 sequence (P05093 whole entry): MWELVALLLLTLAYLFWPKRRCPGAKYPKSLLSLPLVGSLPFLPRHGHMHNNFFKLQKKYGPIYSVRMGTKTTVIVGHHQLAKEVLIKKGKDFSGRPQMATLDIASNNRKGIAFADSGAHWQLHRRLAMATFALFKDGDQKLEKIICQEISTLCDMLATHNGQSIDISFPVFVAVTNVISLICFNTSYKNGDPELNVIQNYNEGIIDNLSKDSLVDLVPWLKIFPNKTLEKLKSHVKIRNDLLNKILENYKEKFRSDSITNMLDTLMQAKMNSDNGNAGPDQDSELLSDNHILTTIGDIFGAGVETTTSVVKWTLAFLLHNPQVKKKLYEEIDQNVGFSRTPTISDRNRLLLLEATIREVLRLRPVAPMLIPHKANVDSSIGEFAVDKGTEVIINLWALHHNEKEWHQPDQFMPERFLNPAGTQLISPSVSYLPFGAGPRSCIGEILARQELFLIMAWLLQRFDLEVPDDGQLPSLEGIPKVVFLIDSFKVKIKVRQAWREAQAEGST
Briefly: Inhibition of human CYP17 expressed in Escherichia coli using progesterone substrate at 2 uM. The settings on record: recombinant human CYP17 expressed in Escherichia coli, probe progesterone. In outline: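 50000g sediment of E. coli homogenate recombinantly expressing human CYP17. Progesterone substrate at 25 μM, inhibitor tested at 2 μM.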

Data set [5] is filed under the species Homo sapiens. Kind of data set: Selectivity ratio of IC50 for human CYP11B1 to IC50 for human CYP11B2. In outline:
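Ratio of IC50 values from V79 MZh cell assays for human CYP11B1 and CYP11B2, IC50 CYP11B1/IC50 CYP11B2. Both assays used [4-14C]-11-deoxycorticosterone, 100 nM, inhibitor at ≥3 concentrations and HPTLC/phosphoimager readout of conversion.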

pIC50: −log10 of the molar value.

Consider `O=C1CCc2cc(-c3cncc(-c4ccc(F)c(F)c4)c3)cc3c2N1CC3`, for which the negative-log IC50 (pIC50) is 8.64 in data set [1] and 6.30 in data set [3]. Moreover, in data set [2], the inhibition at 0.5 µM came to 89%. Besides, in data set [4], the inhibition at 2 µM was less than 5%.

Turning to `O=C1CCc2cc(-c3cncc4ccccc34)cc3c2N1CC3`, the pIC50 in data set [1] is 9.70; in data set [3], 7.89. For the same molecule, the inhibition at 0.5 µM in data set [2] was determined as 98%. For the same molecule, the inhibition at 2 µM in data set [4] was determined as 6%.

Turning to `O=C1CCc2cc(-n3ccnc3)cc3c2N1CC3`, the results for the pIC50 in data set [1] and in data set [3] were 7.05 and 5.68, respectively. Also, the inhibition at 0.5 µM in data set [2] turned out to be 87%.

For `O=C1CCc2cc(-c3cncc(C(F)(F)F)c3)cc3c2N1CC3`, the pIC50 was 8.23 in data set [1] and 6.85 in data set [3]. The inhibition at 0.5 µM in data set [2] was 96%.

Turning to `CC1(C)CC(=O)N2CCc3cc(-c4cccnc4)cc1c32`, the inhibition at 0.5 µM in data set [2] worked out at 48%.

Turning to `O=C1CCc2cc(-c3cncc(-c4cc(F)ccc4F)c3)cc3c2N1CC3`, the pIC50 is 8.44 in data set [1] and 6.74 in data set [3]. Besides, in data set [2], the inhibition at 0.5 µM was 80%.

Take `O=C1CCc2cc(-c3cncc(-c4ccccc4)c3)cc3c2N1CC3`: the negative logarithm of the IC50 (pIC50) is 8.89 in data set [1] and 7.24 in data set [3]. Also, in data set [2], the inhibition at 0.5 µM came to 97%. In addition, in data set [5], the Ratio IC50 stood at 45.

For `O=C1CCc2cc(-c3cncc(-c4cccc(O)c4)c3)cc3c2N1CC3`, the pIC50 in data set [1] is 8.92; in data set [3], 7.36. Besides, the inhibition at 0.5 µM in data set [2] was 92%.

Turning to `O=C1CCc2cc(-c3ccncc3)cc3c2N1CC3`, the inhibition at 0.5 µM in data set [2] is 7%.

For the molecule `O=C1CCc2cc(-c3cncc(-c4ccc(F)cc4)c3)cc3c2N1CC3`, the pIC50 was 9.05 in data set [1] and 7.40 in data set [3]. The inhibition at 0.5 µM in data set [2] is 96%.

In the case of `O=C1CCc2cc(-c3cncc(-c4cccc(OC(F)(F)F)c4)c3)cc3c2N1CC3`, the results for the pIC50 in data set [1] and in data set [3] were 7.80 and 5.69, respectively. The inhibition at 0.5 µM in data set [2] stood at 92%.

As for `O=C1CCc2cc(-c3cncc(O)c3)cc3c2N1CC3`, the pIC50 was 8.37 in data set [1] and 5.69 in data set [3]. Further, the inhibition at 0.5 µM in data set [2] stood at 94%.

As for `S=C1CCc2cc(-c3cccnc3)cc3c2N1CC3`, the pIC50 in data set [1] was 8.92; in data set [3], 6.48. Besides, in data set [2], the inhibition at 0.5 µM came to 96%. Besides, in data set [4], the inhibition at 2 µM is 11%.

For `CC(C)Oc1cncc(-c2cc3c4c(c2)CCN4C(=O)CC3)c1`, the pIC50 is 8.66 in data set [1] and 6.99 in data set [3]. Further, the inhibition at 0.5 µM in data set [2] amounted to 96%.

Take `O=C1CCc2cc(-c3cncc(-c4ccccc4F)c3)cc3c2N1CC3`: the values for the pIC50 in data set [1] and in data set [3] were 9.15 and 7.37, respectively. The inhibition at 0.5 µM in data set [2] came out at 92%. Further, the Ratio IC50 in data set [5] worked out at 61.

Take `COc1ccccc1-c1cncc(-c2cc3c4c(c2)CCN4C(=O)CC3)c1`: the values for the pIC50 in data set [1] and in data set [3] were 8.62 and 6.89, respectively. Also, the inhibition at 0.5 µM in data set [2] was 86%.

As for `COc1ccc(-c2cncc(-c3cc4c5c(c3)CCN5C(=O)CC4)c2)cc1`, the negative-log IC50 (pIC50) in data set [1] was 8.85; in data set [3] it was 7.68. The inhibition at 0.5 µM in data set [2] stood at 95%.

As for `CCOc1cncc(-c2cc3c4c(c2)CCN4C(=O)CC3)c1`, the pIC50 in data set [1] is 9.00; in data set [3], 6.80. The inhibition at 0.5 µM in data set [2] is 92%. Also, the Ratio IC50 in data set [5] is 158.

With `O=C1CCc2cc(-c3cncnc3)cc3c2N1CC3`, the pIC50 in data set [1] is 7.25; in data set [3] it was 4.54. Moreover, in data set [2], the inhibition at 0.5 µM was determined as 81%. Besides, the inhibition at 2 µM in data set [4] is 5%.

`O=C1CCc2cc(-c3cncc(-c4cc(F)cc(F)c4)c3)cc3c2N1CC3`: the pIC50 in data set [1] is 7.74; in data set [3], 5.76. For the same molecule, the inhibition at 0.5 µM in data set [2] stood at 81%.

For the molecule `O=C1CCc2cc(-c3cncc(F)c3)cc3c2N1CC3`, the pIC50 in data set [1] is 8.36; in data set [3], 5.89. Besides, the inhibition at 0.5 µM in data set [2] is 97%. The inhibition at 2 µM in data set [4] was less than 5%.

Consider `COc1cccc(-c2cncc(-c3cc4c5c(c3)CCN5C(=O)CC4)c2)c1`, for which the pIC50 in data set [1] was 8.34; in data set [3], 5.86. Moreover, the inhibition at 0.5 µM in data set [2] turned out to be 86%. Also, in data set [5], the Ratio IC50 worked out at 299. Further, the inhibition at 2 µM in data set [4] is less than 5%.

Take `O=C1CCc2cc(-c3cncc(-c4cccc(C(F)(F)F)c4)c3)cc3c2N1CC3`: the pIC50 was 7.48 in data set [1] and 5.33 in data set [3]. Further, in data set [2], the inhibition at 0.5 µM was determined as 80%.
